Ecoli WT expand = growth inhibitors of wild-type E. coli, primary screen, strain BW25113, expanded library, OD600; hit rate 0.15% among 98,000; growth inhibition, % at 100 µM; AID 710, 2007; OD600 absorbance;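 active = growth inhibition above about 50% at one test dose, limit read from the data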;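 also: growth measured after 20 h incubation at 37 °C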
CYP2C9 inhib = blockers of cytochrome P450 2C9 activity – biochemical, luminescence, ADME assay, primary screen; P11712; CYP2C9 Supersomes, luciferin-H conversion; inhibition, % at 5 µM; hit rate 20% among 96,000; AID 777, 2007;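 active = blocking of liver enzyme CYP2C9 beyond about 50% at 5 µM, limit read from the data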
Target sequence (P11712 whole entry, looked up): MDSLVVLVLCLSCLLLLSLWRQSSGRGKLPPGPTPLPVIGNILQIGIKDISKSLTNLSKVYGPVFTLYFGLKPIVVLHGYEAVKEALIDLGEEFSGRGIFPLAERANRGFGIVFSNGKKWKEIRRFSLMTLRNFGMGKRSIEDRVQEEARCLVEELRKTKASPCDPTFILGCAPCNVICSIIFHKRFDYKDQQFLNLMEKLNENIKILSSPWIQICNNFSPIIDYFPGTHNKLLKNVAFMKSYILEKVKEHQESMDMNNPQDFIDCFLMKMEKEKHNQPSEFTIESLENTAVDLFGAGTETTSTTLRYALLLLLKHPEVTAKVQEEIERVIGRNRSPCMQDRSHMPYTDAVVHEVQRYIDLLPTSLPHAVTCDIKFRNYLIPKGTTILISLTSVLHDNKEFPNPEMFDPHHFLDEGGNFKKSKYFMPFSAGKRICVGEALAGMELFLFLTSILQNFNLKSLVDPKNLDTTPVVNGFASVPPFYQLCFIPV
CYP2C19 inhib = blockers of cytochrome P450 2C19 activity – biochemical, luminescence, ADME assay, primary screen | inhibition, % at 5 µM | AID 778, 2007 | CYP2C19 Supersomes, luciferin-H EGE luminescence, 30 min | hit rate 21% among 96,000;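 active = CYP2C19 inhibition above a set limit at 5 µM in the primary screen, cut at about 50% in these data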;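 also: plate controls were negative control wells for no effect and 2.5 mM tranylcypromine positive control for full effect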
CYP2C19 act = human CYP2C19 activators, primary screen, biochemical, luminescence. recombinant CYP2C19, luciferin-H EGE luminescence; active compounds read high; 0 = fully inhibited enzyme, 1 = untreated enzyme. activation factor at 5 µM. 96,000 tested, under 10 active. AID 1025, 2008;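 active = activation factor of at least 2 at 5 µM in the primary screen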;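 also: 0 = wells with 2.5 mM tranylcypromine and 1 = vehicle-only wells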
Ecoli tolC = growth inhibitors of E. coli tolC mutant, primary screen, strain BW25113 ΔtolC::kan, 384-well. OD615. growth inhibition, % at 10 µM (by protocol). hit rate 2.2% among 65,000;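 active = growth inhibition at or above a cutoff equal to the mean over every tested compound plus 3 SD, cut at about 60% in these data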;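 also: growth measured after 20 h incubation at 37 °C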
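test system = E. coli BW25113 ΔtolC::kan bacteria | medium = LB with kanamycin 50 µg/mL | signal = OD at 615 nm | schedule = 37 °C, 20 h exposure | evaluation = % inhibition of E. coli growth | compound dosing = one dose of 10 µM final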
CYP2C9 act = human CYP2C9 activators, primary screen, biochemical, luminescence; hit rate 1.4% among 96,000; activation factor at 5 µM; Cytochrome P450 2C9 (Homo sapiens), P11712; recombinant CYP2C9, luciferin-H conversion; active compounds read high; factor 1 = untreated enzyme, 0 = blocked;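 active = activation factor of 2 or more for CYP2C9 at a 5 µM dose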;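 also: 0 = sulfaphenazole-blocked wells and 1 = vehicle-only wells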
An asterisk follows results filed as active; . = not tested or not shown. Shown are actives, neighbours in structure and some others; about 29% of the full set was active somewhere.

SMILES	Ecoli WT expand	CYP2C9 inhib	CYP2C19 inhib	CYP2C19 act	Ecoli tolC	CYP2C9 act
CCOC(=O)c1ccc(S(=O)(=O)N2CCC(C(=O)OCC)CC2)cc1	-1	19	19	0.8	9	0.8
COc1cccc(N2C(=O)CC(N3CCC(C(N)=O)(N4CCCCC4)CC3)C2=O)c1 (stereo not given)	-7	.	.	.	-16	.
C=CCn1c(=O)c2ccccc2n2c(SCC(=O)Nc3cc(C)on3)nnc12	-7	50*	31	0.7	-4	0.5
Cc1nc(Nc2ccc3c(c2)OCO3)c2oc3ccccc3c2n1	6	66*	55*	0.5	.	0.3
CN(C)c1cccc(C(=O)Nc2ccc(N3CCOCC3)cc2)c1	-2	-81	2	1	.	1.8
N/C(Cc1ccc(Cl)cc1)=N\OC(=O)c1ccc2ccccc2c1	-2	17	-15	1.1	.	0.8
COC(=O)c1ccccc1NC(=O)C1CC(=O)N(c2ccc(F)cc2)C1 (stereo not given)	4	64*	84*	0.2	7	0.4
Cc1cccc(CSc2nnc(-c3ccco3)n2C)c1	4	3	37	0.6	-8	1
CCCc1nnc2n1N=C(c1ccc(OC)c(OC)c1)CS2	6	.	.	.	6	.
CCC(C)(C)n1nnnc1C(c1cc2ccc(OC)cc2[nH]c1=O)N1CCc2ccccc21 (stereo not given)	-14	98*	54*	0.5	51	0
Cc1ccc(NCc2nnc(SCC(=O)c3ccccc3)o2)c(C)c1	0	0	-3	1	-8	1
Clc1ccccc1OCCN1CCCCC1	6	3	44	0.6	5	1
Cc1ccc(C)c(S(=O)(=O)N2CCN(CC(=O)Nc3ccc4c(c3)OCCO4)CC2)c1	-24	-1	85*	0.2	.	1
CCOC(=O)C1C(=O)C(C(=O)OCC)C(c2cccnc2)NC1c1cccnc1 (stereo not given)	1	22	33	0.7	-14	0.8
O=C(O)CC(NS(=O)(=O)c1ccc(Br)cc1)c1ccco1 (stereo not given)	-2	-10	-12	1.1	-8	1.1
COc1ccc(C(=O)N/C(=C\c2cccc3ccccc23)C(=O)NCCc2c[nH]c3ccccc23)cc1OC	-25	65*	50*	0.5	.	0.3
Cc1cccc(CSc2ncnc3nc[nH]c23)c1	4	45	72*	0.3	4	0.5
CCOCC(=O)Nc1nnc(SCCOC)s1	1	51*	1	1	-17	0.5
COc1cccc(C(=O)Nc2ncc3c(n2)CC(c2ccc(OC)cc2OC)CC3=O)c1 (stereo not given)	-9	89*	80*	0.2	33	0.1
Cn1c(=O)cc(SCC(=O)NCC2CCCO2)c2ccc(Cl)cc21 (stereo not given)	.	.	.	.	-5	.
CCc1nc2oc3ccccc3c(=O)c2c(=O)n1-c1ccccc1	-1	-28	10	0.9	-22	1.3
CC1=CCC2C(=O)N(c3ccc(Br)cc3C)C(=O)C2C1 (stereo not given)	3	60*	78*	0.2	24	0.4
COC(=O)C1CN(S(=O)(=O)c2ccccc2)CCN1S(=O)(=O)c1ccccc1 (stereo not given)	-11	74*	98*	0	.	0.3
COc1ccc(OC)c(C2=NOC(C(=O)Nc3cc(C)nn3-c3ccccc3)C2)c1 (stereo not given)	1	17	43	0.6	-12	0.8
CCCNc1nc(-c2ccccc2)c(C(=O)OCC)cc1C#N	9	57*	27	0.7	.	0.4
SMILES	Ecoli WT expand	CYP2C9 inhib	CYP2C19 inhib	CYP2C19 act	Ecoli tolC	CYP2C9 act
CC(C)(Oc1ccc(Cl)cc1)C(=O)NCc1ccco1	4	52*	11	0.9	11	0.5
COc1ccc(NS(=O)(=O)c2coc(C(N)=O)c2)cc1Cl	-3	.	.	.	1	.
Cc1ccc2c(c1)[nH]c1c(N3CCN(Cc4ccccc4)CC3)ncnc12	-7	65*	36	0.6	100*	0.4
c1cc2c(cc1C1CCCN1)OCCCO2 (stereo not given)	-3	-2	0	1	6	1
CCN1CCN(c2nc3c(c(=O)[nH]c(=O)n3C)n2CCSc2nc3ccccc3s2)CC1	-8	37	7	0.9	-14	0.6
O=S(=O)(NCC(c1cccnc1)N1CCN(c2ccc(F)cc2)CC1)c1ccc(F)cc1 (stereo not given)	3	72*	84*	0.2	0	0.3
